In the library only some 3.1% were active in any assay of this set; here they are far more common.
F508del corr: F508del CFTR correction, initial screen, CFBE line, single point; CFBE cells, YFP halide quenching; stimulated with forskolin plus potentiator P3; % fluorescence drop versus neutral controls; activity (quench increase), % at 7.58 µM; actives 0.36% (n = 350,000);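 active = mean added fluorescence quench of at least 8% versus neutral control, with both replicates also reaching 8%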;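 also: cells transiently co-express mutant CFTR-F508del with the halide-sensitive YFP; corrector assay measuring rescue of mutant channel to the surface after 24 h compound exposure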
HIV Env fusion: inhibitors of HIV-1 Env-driven cell-cell fusion, primary screen, HeLa-JRFL effector, CEM21 target cells, luciferase | inhibition, % at 12.3 µM | actives 1.1% (n = 360,000);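 active = mean replicate inhibition score of at least 50 and every replicate individually at or above 50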
miR-122 sensor: miR-122 Renilla sensor signal increase in Huh7, primary screen, miR-122 inhibitor project, cell-based, single point, plate reader. actives 0.3% (n = 340,000). Huh7 miR-122 Renilla luciferase sensor, 48 h; neutral wells = 0, positive control = 100. activation (reporter increase), % at 12.5 µM. AID 602342, 2012;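 active = mean replicate activation score at least 90 and every replicate individually at or above 90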;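 also: higher luciferase means less miR-122 activity so hits act as miR-122 inhibitors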
Cneo AK release: Cryptococcus neoformans cell lysis inducers, primary screen, AK release luminescence, single concentration | C. neoformans lysis, adenylate kinase release luminescence, 4 h; normalised: neutral wells 0, clomiphene wells 100 | lysis activity, % at 15 µM | actives 0.2% (n = 360,000);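 active = mean lysis activity across replicates of at least 80%, whatever share of replicates individually reach that level; inactive = mean lysis activity below 80%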
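Material – log-phase Cryptococcus neoformans yeast cells · Input – 5 × 10^6 yeast cells/mL · Medium – fresh YPD growth medium · Doses – single compound concentration per well · Timing – static 4 h at 37 °C with compound, 1 h detection · Detection – adenylate kinase release luminescence · Read-out – signal increase indicating cell lysis · Control set – Clomiphene as positive lysis control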
Ecoli rRNA inh: reduced GFP signal of wild-type E. coli, primary screen, bacterial rRNA inhibitor project, GFP/RFP fluorescence, OD600, single point; E. coli WT GFP vs humanized-ribosome RFP mutants, 24 h; stronger effect = lower value; DMSO median 0, no signal -100; GFP signal change (wild-type ribosome), % (test concentration not listed); actives 1.6% (n = 350,000); AID 720706, 2013;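 active = significant combined selectivity score with lowered wild-type GFP, culture density cut under 30%, mutant RFP and density less affected; inactive = any of these conditions unmet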
INS-1E GSIS act: GLuc luminescence reporter in INS-1E cells, primary screen for activators of glucose-dependent secretion of insulin | INS-1E GLuc reporter insulin secretion, 2-3 h | activation, % at 16.6 µM | actives 0.61% (n = 370,000) | AID 743287, 2014;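 active = lowest replicate activation of at least 40%, so every replicate reaches that level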
Of the large screens only hits and unclear results are named; the others gave an inactive call; [ ] = remark or other dose.

COc1ccccc1CSc1nc2c(c(=O)n(C)c(=O)n2C)n1C	INS-1E GSIS act 41
O=C(C[C@@H]1C[C@@H]2c3cc(NC(=O)C4CCC4)ccc3O[C@@H]2[C@H](CO)O1)NCc1cccc(F)c1	Cneo AK release 86.4
Cc1ccc(S(=O)(=O)N[C@H]2CC[C@H](CC(=O)NCc3ccccc3F)O[C@H]2CO)cc1	Cneo AK release 100 (no result: miR-122 sensor)
CN1CCN(NC(=O)c2cccc(S(=O)(=O)N3CCCCCC3)c2)CC1	INS-1E GSIS act 58
COc1ccccc1Cn1c(/C=C/c2ccccc2)nc2ccccc21	none (no result: F508del corr, miR-122 sensor, Cneo AK release, Ecoli rRNA inh)
CCOc1ccc(C2CC(c3ccccc3C)n3nc(N)nc3N2)cc1 (centres undefined)	HIV Env fusion 65
CNc1nc(SCc2ccccc2)nc(N2CCOCC2)n1	INS-1E GSIS act 50 (no result: F508del corr, miR-122 sensor, Ecoli rRNA inh)
Cc1ccc2nc(NC(=O)CSCC(=O)OCC(=O)c3ccc(Br)cc3)sc2c1	HIV Env fusion 73 (no result: F508del corr, Ecoli rRNA inh)
O=C(C[C@H]1C[C@@H]2c3cc(NC(=O)C4CCC4)ccc3O[C@@H]2[C@H](CO)O1)NCc1cccc(F)c1	none
CCOC(=O)c1cnc2ccc(Cl)cc2c1Nc1ccc(S(=O)(=O)Nc2ncccn2)cc1	INS-1E GSIS act 40 (no result: F508del corr, HIV Env fusion, Ecoli rRNA inh)
O=C(C[C@H]1C[C@@H]2c3cc(NC(=O)CC4CC4)ccc3O[C@@H]2[C@@H](CO)O1)NCc1cccc(F)c1	Cneo AK release 90.5 (no result: HIV Env fusion)
COc1ccccc1CCNC(=O)c1cccc(NC(=O)CC2SC(N3CCCCC3)=NC2=O)c1 (centres undefined)	Ecoli rRNA inh -21 (no result: miR-122 sensor)
CN1C(=O)c2cc(NC(=O)c3cccc(Cl)c3)ccc2OC[C@H]2O[C@@H](CC(=O)NC3CCCCC3)CC[C@H]21	HIV Env fusion 56[16.7 µM]
COc1ccccc1N(CC(=O)NCC1CCCO1)C(=O)CNS(=O)(=O)c1ccc(C)cc1 (centres undefined)	none (no result: F508del corr, Ecoli rRNA inh)
COc1ccc(/C=C/C(=O)NCCCNC(=O)/C=C/c2ccc(OC)c(OC)c2)cc1OC	none (no result: F508del corr)
COc1cccc(-c2csc(NC(=O)Nc3ccccc3)n2)c1	Ecoli rRNA inh -28 (no result: miR-122 sensor)
CCCNC(=O)N1CC2(C1)[C@@H](c1ccccc1)[C@@H](CO)N2CC1CCOCC1	none (no result: HIV Env fusion, miR-122 sensor, Cneo AK release)
COc1ccc(C(=O)O)cc1S(=O)(=O)Nc1cc(C(F)(F)F)ccc1N1CCCCC1	Ecoli rRNA inh -25
COCC(=O)Nc1ccc2c(c1)C(=O)N(C)[C@H]1CC[C@@H](CC(=O)O)O[C@H]1CO2	miR-122 sensor 262[16.7 µM]
CCC(=O)Nc1ccc2c(c1)OC[C@H](C)N(C(=O)CC1CC1)C[C@@H](C)[C@@H](OC)CN(C)C2=O	none (no result: HIV Env fusion)
Cc1ccc(S(=O)(=O)N(C)C[C@@H]2Oc3ccc(NC(=O)C4CC4)cc3CC(=O)N([C@@H](C)CO)C[C@@H]2C)cc1	none (no result: HIV Env fusion)
COc1ccc2c3c(n(C)c2c1)[C@@H](CO)N(Cc1ccccc1F)CC31CN(C(=O)C2CCCC2)C1	none (no result: HIV Env fusion, miR-122 sensor, Cneo AK release)
C[C@H]1CN(C)C(=O)c2cccc(NS(C)(=O)=O)c2O[C@H]1CN(C)S(C)(=O)=O	none (no result: F508del corr, HIV Env fusion, miR-122 sensor, Cneo AK release)
Cc1cc(N2CCN(C3CCCCC3)CC2)n2nc(C)nc2n1	none
CCC(=O)Nc1ccc2c(c1)C(=O)N(C)[C@@H]1CC[C@H](CC(=O)NC3CCCC3)O[C@H]1CO2	none
COc1ccc(S(=O)(=O)Nc2ccc3c(c2)C(=O)N([C@H](C)CO)C[C@@H](C)[C@H](CN(C)C(=O)NC2CCCCC2)OCCCC[C@@H](C)O3)cc1	none
CCOC(=O)c1c(C)n(CC(O)CN(CC)CC)c2cc(Br)c(OC)cc12 (centres undefined)	INS-1E GSIS act 68
COc1ccc(N(CC(=O)NN=C2CCN(C)CC2)S(=O)(=O)c2ccccc2)c(OC)c1	none
Cc1c(C(=O)OCc2ccccc2)[nH]c2c1C(=O)CC(c1ccco1)C2 (centres undefined)	miR-122 sensor 139 (no result: F508del corr, HIV Env fusion, Ecoli rRNA inh, INS-1E GSIS act)
O=C(CCCCCn1c(=S)[nH]c2ccc(N3CCOCC3)cc2c1=O)NCc1ccc2c(c1)OCO2	none
CCCNC(=O)[C@H]1[C@H](CO)[C@H]2Cn3c(ccc(-c4cccnc4)c3=O)[C@H]2N1Cc1cocn1	none (no result: HIV Env fusion, miR-122 sensor, Cneo AK release)
O=C(C[C@H]1C[C@@H]2c3cc(NS(=O)(=O)c4ccc(F)cc4)ccc3O[C@@H]2[C@H](CO)O1)NCc1ccc(Cl)cc1	HIV Env fusion 86[16.7 µM]
O=C(N/N=C/c1cccs1)c1cc(C2CC2)nc2ccccc12	F508del corr 12 (no result: HIV Env fusion, miR-122 sensor, Cneo AK release, INS-1E GSIS act)
COc1ccccc1CN1C(=O)CN(C2CCCCCC2)C(=O)C1c1ccc(F)cc1 (centres undefined)	HIV Env fusion 82 (no result: F508del corr, miR-122 sensor, Ecoli rRNA inh)
Cc1cccc(OCC(=O)N/N=C/c2cccn2C)c1	HIV Env fusion 62.3
COc1cccc(C(=O)N2C[C@@H]3[C@H](c4ccccc42)[C@H](CO)N3C(=O)c2cccc(F)c2)c1	none (no result: HIV Env fusion)
c1ccc(-c2nnc3ccc(N4CCC5(CC4)OCCO5)nn23)cc1	INS-1E GSIS act 60.8 (no result: F508del corr, Ecoli rRNA inh)
O=C(Nc1ccn(Cc2ccccc2F)n1)c1ccc(COc2ccc(Br)cc2)cc1	HIV Env fusion 87 (no result: F508del corr, Cneo AK release, Ecoli rRNA inh)
Nc1ccc(C(=O)OCc2csc(-c3ccccc3)n2)cc1[N+](=O)[O-]	INS-1E GSIS act 46 (no result: F508del corr, miR-122 sensor, Cneo AK release, Ecoli rRNA inh)
COc1ccc(C2=NN(C(=O)CCCC(=O)O)C(c3cccs3)C2)cc1OC (centres undefined)	INS-1E GSIS act 104 (no result: miR-122 sensor, Cneo AK release)
O=C(NC1CCc2ccccc21)C1CCN(S(=O)(=O)c2ccc(Cl)cc2)CC1 (centres undefined)	none (no result: F508del corr, HIV Env fusion, miR-122 sensor, Cneo AK release, Ecoli rRNA inh)
O=C(C[C@H]1CC[C@@H](NC(=O)Nc2ccc(C(F)(F)F)cc2)[C@@H](CO)O1)NCCN1CCCC1	none
CNC[C@H]1OCCCC[C@@H](C)Oc2ccc(NC(=O)Nc3c(C)noc3C)cc2C(=O)N([C@@H](C)CO)C[C@H]1C	none
COCCNC(=O)C[C@@H]1CC[C@@H]2[C@H](COC[C@@H](O)CN2C(=O)c2cc(Cl)cc(Cl)c2)O1	none
C[C@@H]1CN([C@H](C)CO)S(=O)(=O)c2ccc(-c3ccc(F)cc3)cc2O[C@@H]1CN(C)C(=O)C1CCCCC1	none
Cc1nc2ccccc2c(=O)n1/N=C/c1ccco1	none (no result: Ecoli rRNA inh, INS-1E GSIS act)
O=C1OCC2=C1C(c1ccc(F)cc1)c1cc3c(cc1N2)OCO3 (centres undefined)	none (no result: miR-122 sensor, Cneo AK release, Ecoli rRNA inh, INS-1E GSIS act)
CCOC(=O)c1ccoc1CSCC(=O)N1CCN(S(=O)(=O)c2ccc(C)cc2)CC1	HIV Env fusion 56 (no result: F508del corr, Ecoli rRNA inh, INS-1E GSIS act)
O=C(c1ccc2ccccc2c1)N1CCN(Cc2ccccc2)CC1	F508del corr 11
C[C@@H]1CCCCO[C@H](CN(C)C(=O)NC2CCCCC2)[C@@H](C)CN([C@H](C)CO)C(=O)c2cc(NC(=O)Nc3cccc4ccccc34)ccc2O1	none
CO[C@@H]1CN(C)C(=O)c2cc(NC(=O)Nc3ccc(C(F)(F)F)cc3)ccc2OC[C@@H](C)NC[C@@H]1C	none (no result: miR-122 sensor)
CCCCCCCCCC(=O)OCC(O)CO (centres undefined)	F508del corr 8.2 (no result: Ecoli rRNA inh, INS-1E GSIS act)
CCCn1nc(C(=O)NC2CC2)c2ccccc2c1=O	INS-1E GSIS act 52 (no result: miR-122 sensor)
O=C(Nc1nc2c(s1)CCCC2)c1ccc(S(=O)(=O)N2CCCc3ccccc32)cc1	HIV Env fusion 64 (no result: F508del corr, Ecoli rRNA inh)
COc1ccccc1C1CC(=O)Nc2cc3c(cc21)OCCO3 (centres undefined)	F508del corr 11 (no result: HIV Env fusion)
Cc1ccc(SCC(=O)NCCCc2ccccc2)cc1	none

Assay outcomes deposited in PubChem BioAssay by Broad Institute.
